Published values collected from several papers.
Lines come from different studies, so protocols differ. Converted amounts (≈) assume the structure as drawn.

`COc1cc2ncnc(NN=C3C(=O)Nc4ccc(F)cc43)c2cc1OC` gave an inhibition of 19.2% (ZR75; cell growth or viability; 10 µM).
For `Cc1ccc(C(CS(=O)(=O)c2ccccc2)=NNc2nc(C)c(N=Nc3cccc(C)c3)s2)cc1`, the viability was 46.7% (WM 266-4; cell growth or viability, MTT; 6.3 µM, 48 h).
The EC50 of `NC(=O)c1cccnc1` is reported as ~1 mM (tissue relaxation, agonist; rat).
With `O=c1[nH]c(NCc2ccc(Cl)c(Cl)c2)nc2ncn(CCN3CCOCC3)c12` the MIC was 16 µg/mL (≈ 37.8 µM) (Lacticaseibacillus casei; microbial growth, agar dilution; 48 h).
`CC(C)(C)C1=CC(=NNc2ccc(C#N)cc2)C=C(C(C)(C)C)C1=O` gave an IC50 of 3.8 µM (Toxoplasma gondii; parasite growth, fluorescence; 5 days, intracellular).
For `Cc1ccc(C(CS(=O)(=O)c2ccccc2)=NNC2=NC(=O)C(=NNc3ccccc3)S2)cc1`, the viability was 41.2% (WM 266-4; cell growth or viability, MTT; 25 µM, 48 h).
For `Nc1ccc(S(=O)(=O)Nc2ncccn2)cc1`, the IC50 was 27.3 µM (Toxoplasma gondii; parasite growth; human Fibroblast; intracellular).
`C[C@@H](c1ncncc1F)[C@](O)(Cn1cncn1)c1ccc(F)cc1F` gave an IC50 of 2.69 µM (Acanthamoeba castellanii; parasite growth, resazurin; 96 h).
`NC(=S)NN=C(CS(=O)(=O)c1ccccc1)c1ccc(F)cc1` gave a viability of 31.3% (WM 266-4; cell growth or viability, MTT; 25 µM, 48 h).
For `CCN(CC)CCNC(=O)c1c(C)[nH]c(/C=C2\C(=O)Nc3ccc(F)cc32)c1C`, the inhibition was 90.7% (ZR75; cell growth or viability; 30 µM).
`Cc1ncc([N+](=O)[O-])n1CCO` gave an MIC of > 16 µg/mL (Lacticaseibacillus casei; microbial growth, agar dilution; 48 h).
For `Cc1ccc(C(CS(=O)(=O)c2ccccc2)=NN=C2N=C(c3ccc(Br)cc3)CS2)cc1`, the viability was 31.7% (WM 266-4; cell growth or viability, MTT; 100 µM, 48 h).
`COc1ccc(-c2nc(NN=C3C(=O)Nc4ccccc43)c3ccccc3n2)cc1OC` gave an inhibition of 54.9% (ZR75; cell growth or viability; 30 µM).
